# Measured values of several laboratories.
# Lines come from different studies, so protocols differ.
# PTPN22: Tyrosine-protein phosphatase non-receptor type 22 (PTPN22, Homo sapiens, UniProt Q9Y2R2)
# TNK2: Activated CDC42 kinase 1 (TNK2, Homo sapiens, UniProt Q07912)
# SLC6A3: Sodium-dependent dopamine transporter (SLC6A3, Homo sapiens, UniProt Q01959)
# PRMT1: Protein arginine N-methyltransferase 1 (PRMT1, Homo sapiens, UniProt Q99873)
# PDE10A: cAMP and cAMP-inhibited cGMP 3',5'-cyclic phosphodiesterase 10A (PDE10A, Homo sapiens, UniProt Q9Y233)
# CHEK1: Serine/threonine-protein kinase Chk1 (CHEK1, Homo sapiens, UniProt O14757)
# DDR2: Discoidin domain-containing receptor 2 (DDR2, Homo sapiens, UniProt Q16832)
# TLR8: Toll-like receptor 8 (TLR8, Homo sapiens, UniProt Q9NR97)
# ACLY: ATP-citrate synthase (ACLY, Homo sapiens, UniProt P53396)
SMILES,target,test,system,setting,IC50 [µM]
O=C(O)C(=O)CC(=O)c1cccc(N(Cc2ccccc2)Cc2ccccc2)c1,PTPN22,"enzyme activity, inhibitor, absorbance",,pH 7,73
COc1cc(N2CCN(C)CC2)ccc1Nc1ncc2c(n1)N(C)c1ccccc1C(=O)N2CC(F)(F)F,TNK2,"cell-free assay, TR-FRET",,,5
Clc1ccc(C(c2ccccc2)c2nnnn2CCCCN2CCC(CCCc3ccccc3)CC2)cc1 (stereo not shown),SLC6A3,"transporter uptake, inhibitor",,,0.331
Nc1ncnc2c1ncn2[C@@H]1O[C@H](CN(CC[C@H](N)C(=O)O)Cc2ccc3ccccc3c2)[C@@H](O)[C@H]1O,PRMT1,"enzyme activity, inhibitor",,,> 50
COc1ccc2c(c1)C(CC(=O)Nc1cccnc1)=C(C)/C2=C/c1cc(OC)c(OC)c(OC)c1,PDE10A,"enzyme activity, inhibitor, FP",,,0.3
COc1ccc2c(Oc3ccc4c(C(=O)Nc5ccccc5N)cccc4c3)ccnc2c1,"Ephrin type-B receptor 4 (EPHB4, Homo sapiens, UniProt P54760)","enzyme activity, inhibitor",,,> 0.5
COc1cc(-c2ccc3c(c2)N(C)c2ccccc2NC3=O)ccc1[N+](=O)[O-],CHEK1,"enzyme activity, inhibitor",,,1.64
CN1C(=O)c2c(nn(Cc3ccc(-c4cccc(F)n4)cc3)c2Nc2ccccc2)N2C1=N[C@@H]1CCC[C@@H]12,"Dual specificity calcium/calmodulin-dependent 3',5'-cyclic nucleotide phosphodiesterase 1C (PDE1C, Homo sapiens, UniProt Q14123)","enzyme activity, inhibitor, radiometric",,,5.3e-05
O=C(O)C1=CCCN(CCON=C(c2ccccc2)c2ccccc2)C1,"Sodium- and chloride-dependent GABA transporter 1 (Slc6a1, Rattus norvegicus, UniProt P23978)","ligand displacement, radioligand",,,0.39
Clc1ccc(C(c2ccccc2)c2nnnn2CCCCN2CCC(CCc3ccccc3)CC2)cc1 (stereo not shown),SLC6A3,"transporter uptake, inhibitor",,,0.443
COc1ccc(CNc2c(CO)cnc3c(C4CC4)cc(C#N)cc23)cn1,PDE10A,"enzyme activity, inhibitor",,,> 10
C#CCNC(=N)NCCCSC[C@H]1O[C@@H](n2cnc3c(NCCCc4ccccc4)ncnc32)[C@H](O)[C@@H]1O,PRMT1,"enzyme activity, inhibitor, fluorescence",,,2.09
Fc1ccc(C(c2ccc(F)cc2)c2nnnn2CCCCN2CCC(Cc3ccccc3)CC2)cc1,SLC6A3,"transporter uptake, inhibitor",,,0.0579
Cc1ccc(C(=O)Nc2ccc(Oc3cc4cnn(C)c4cc3-c3cn[nH]c3)c(F)c2)c(=O)n1-c1ccc(F)cc1,DDR2,"enzyme activity, inhibitor, radiometric",,,0.041
Clc1ccc(C(c2ccccc2)c2nnnn2CCCN2CCC(CCCc3ccccc3)CC2)cc1 (stereo not shown),SLC6A3,"transporter uptake, inhibitor",,,0.843
CCN(CC)C(=S)SSC(=S)N(CC)CC,PTPN22,"enzyme activity, inhibitor, fluorescence",,pH 6.5,47
CSc1ccc(/C=C2/C(C)=C(CC(=O)O)c3cc(F)ccc32)cc1,PDE10A,"enzyme activity, inhibitor",,,> 100
COc1cc(-c2ccc3c(c2)Nc2ccc(CC(=O)N4CCCC(O)C4)cc2NC3=O)ccc1Cl (stereo not shown),CHEK1,"enzyme activity, inhibitor",,,0.0148
Clc1ccc(C(c2ccccc2)c2nnnn2CCCN2CCC(Cc3ccccc3)CC2)cc1 (stereo not shown),SLC6A3,"transporter uptake, inhibitor",,,0.226
COc1cc(C[C@H]2C(=O)OC[C@@H]2Cc2ccc(OC)c(OC)c2)ccc1O,PDE10A,"enzyme activity, inhibitor",,,> 5
COc1ccc(S(=O)(=O)ON=C2C=C(C)C(=O)C(C)=C2)cc1,"Histone acetyltransferase KAT2A (KAT2A, Homo sapiens, UniProt Q92830)","enzyme activity, inhibitor, radiometric",,,33.9
Cc1cccc(-c2ccnc3c(C(=O)O)cnn23)c1,TLR8,reporter gene,,,> 20
Cc1ccc(NC(=O)c2ccc(C)c(C(F)(F)F)c2)cc1C#Cc1nn(C2CCC(O)CC2)c2ncnc(N)c12 (stereo not shown),DDR2,"enzyme activity, inhibitor, radiometric",,,0.065
COC(=O)C1CCCN1C(=O)c1ccc2c(c1)NC(=O)c1ccc(-c3ccc(O)c(OC)c3)cc1N2 (stereo not shown),CHEK1,"enzyme activity, inhibitor",,,0.128
CCN(CC)C(=O)c1cnn2c(-c3cccc(C(F)(F)F)c3)ccnc12,TLR8,reporter gene,,,> 20
Cc1cc(Nc2cc(CN3CCOCC3)c3nc(C)c(Cc4ccc(Cl)cc4F)n3n2)n[nH]1,"Fibroblast growth factor receptor 2 (FGFR2, Homo sapiens, UniProt P21802)","enzyme activity, inhibitor, TR-FRET",,,0.032
COc1cc2c(cc1OCc1ccncc1)Nc1cc(-c3ccc([N+](=O)[O-])c(OC)c3)ccc1C(=O)N2,CHEK1,"enzyme activity, inhibitor",,,0.00517
CNC(=O)c1cc2c(Oc3ccc(NC(=O)C4(C(=O)Nc5ccc(F)cc5)CC4)cc3)ccnc2cc1OC,DDR2,"enzyme activity, inhibitor, radiometric",,,0.041
O=C1CSC(=S)N1NC(=S)SSC(=S)NN1C(=O)CSC1=S,PTPN22,"enzyme activity, inhibitor, fluorescence",,pH 6.5,3
CCn1ncc2c1-c1cnc(N)c(c1)O[C@H](C)c1cc(F)ccc1-c1nn(C)nc1C2,TNK2,"enzyme activity, inhibitor, radiometric",,,0.077
COc1cc(-c2ccc3c(c2)Nc2ccc(NC(=O)c4cc[nH]n4)cc2NC3=O)ccc1[N+](=O)[O-],CHEK1,"enzyme activity, inhibitor",,,0.00906
C/C(=N\O)c1ccc(-c2ccc(O)c(C)c2)c(Cl)c1O,"Solute carrier family 2, facilitated glucose transporter member 1 (SLC2A1, Homo sapiens, UniProt P11166)","transporter uptake, inhibitor, radiometric",,,11.1
N=C(NCCCSC[C@H]1O[C@@H](n2cnc3c(NCCCc4ccccc4)ncnc32)[C@H](O)[C@@H]1O)NC1CC1,PRMT1,"enzyme activity, inhibitor, fluorescence",,,1.18
COc1ccc(-c2ccccc2)cc1NS(=O)(=O)c1cc(Cl)cc(Cl)c1O,ACLY,"enzyme activity, inhibitor",,,0.46
COc1cc(O)c(C(CC(=O)Nc2ccc(C)cc2)c2ccc3c(c2)OCO3)c(OC)c1 (stereo not shown),"Nuclear receptor ROR-gamma (Mus musculus, UniProt P51450)",reporter gene,,,> 50
C=C1CC[C@@H]([C@H](C)CC(=O)/C=C(\C)C(=O)O)[C@@]12CCC1=C2CC[C@H]2C(C)(C)C(=O)CC[C@]12C,ACLY,"enzyme activity, inhibitor",,,> 20
Fc1ccc(C(c2ccc(F)cc2)c2nnnn2CCCCN2CCC(Cc3ccc(Cl)c(Cl)c3)CC2)cc1,SLC6A3,"transporter uptake, inhibitor",,,0.608
O=C1NC(=O)C(Cc2ccc3cc(OCc4ccccc4F)ccc3c2)S1 (stereo not shown),"Pantothenate kinase 3 (PANK3, Homo sapiens, UniProt Q9H999)","enzyme activity, inhibitor, radiometric",,,5
COC(=O)Cc1ccc2c(c1)NC(=O)c1ccc(-c3cccc4ccccc34)cc1N2,CHEK1,"enzyme activity, inhibitor",,,> 10
CCCC[C@H](NC(=O)[C@H](C)c1c(C)[nH]c2ccc(O)cc12)c1ncc(-c2cc3ccccc3nc2OC)[nH]1,"Histone deacetylase 5 (HDAC5, Homo sapiens, UniProt Q9UQL6)","enzyme activity, inhibitor",,,> 45
OC1CCC(NCc2ccc3c(c2)Cc2c-3n[nH]c2-c2ccc[nH]2)CC1 (stereo not shown),CHEK1,"enzyme activity, inhibitor",,,1.66
O=S(=O)(O)OC[C@H]1O[C@@](COS(=O)(=O)O)(O[C@H]2O[C@H](COS(=O)(=O)O)[C@@H](OS(=O)(=O)O)[C@H](OS(=O)(=O)O)[C@H]2OS(=O)(=O)O)[C@@H](OS(=O)(=O)O)[C@@H]1OS(=O)(=O)O,"Coagulation factor XI (F11, Homo sapiens, UniProt P03951)","enzyme activity, inhibitor, absorbance",,pH 7.4,> 4000
O=c1cc(-c2ccc(-c3[nH]nc4c3Cc3cc(O)ccc3-4)cc2)cc[nH]1,CHEK1,"enzyme activity, inhibitor",,,1.25
N=C(NCCCO)NCCCSC[C@H]1O[C@@H](n2cnc3c(NCCCc4ccccc4)ncnc32)[C@H](O)[C@@H]1O,PRMT1,"enzyme activity, inhibitor, fluorescence",,,4.9
O=C(N[C@@H]1CC[C@@H](c2cccc(F)c2F)CN(CC(F)(F)F)C1=O)N1CCC(n2c(=O)[nH]c3ncccc32)CC1,"ATP-binding cassette sub-family C member 4 (ABCC4, Homo sapiens, UniProt O15439)","transporter uptake, inhibitor",HEK293,cell membranes,42.4
Fc1ccc(C(c2ccc(F)cc2)c2nnnn2CCCCN2CCN(Cc3ccccc3)CC2)cc1,SLC6A3,"transporter uptake, inhibitor",,,0.144
